# Screening data (PubChem)
# PAFAH2 FP inh: inhibitors of human PAFAH2. Q99487. recombinant PAFAH2, FP-rhodamine activity probe, fluorescence polarization. inhibition, % at 3.39 µM. actives 0.99% (n = 340,000);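 active = inhibition above the mean over all tested compounds plus 3 SD, cut at about 30% in these data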;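 also: inhibitors block probe labeling of enzyme so polarization drops; 0% = enzyme with DMSO and 100% = wells lacking PAFAH2 protein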
# pPAFAH inh: pPAFAH (human) enzyme inhibition. Q13093. recombinant pPAFAH, FP-rhodamine probe fluorescence polarization. inhibition, % at 3.39 µM. actives 1.5% (n = 330,000);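 active = inhibition above the mean inhibition across the screen plus 3 SD, cut at about 25% in these data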;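 also: inhibitors block binding of the rhodamine activity-based probe so polarization drops; 0% = enzyme with DMSO and 100% = wells lacking pPAFAH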
# Target sequence (Q13093 whole entry, looked up): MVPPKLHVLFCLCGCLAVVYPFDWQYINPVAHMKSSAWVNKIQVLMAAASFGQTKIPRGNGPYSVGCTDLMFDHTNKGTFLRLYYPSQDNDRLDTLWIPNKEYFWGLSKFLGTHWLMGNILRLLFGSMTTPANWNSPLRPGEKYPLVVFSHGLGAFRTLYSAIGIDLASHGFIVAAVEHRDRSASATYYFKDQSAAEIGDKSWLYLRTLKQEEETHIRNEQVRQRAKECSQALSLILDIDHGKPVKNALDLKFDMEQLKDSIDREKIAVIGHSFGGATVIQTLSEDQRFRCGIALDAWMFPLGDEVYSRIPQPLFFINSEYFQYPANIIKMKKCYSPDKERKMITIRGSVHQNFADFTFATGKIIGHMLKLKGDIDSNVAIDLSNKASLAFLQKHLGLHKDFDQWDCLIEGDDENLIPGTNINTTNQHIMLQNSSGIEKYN
# Apaf-1 inh: inhibitors of human Apaf-1 apoptosome; reconstituted apoptosome caspase-3 activity, DEVD-Rh110 fluorescence; inhibition, % at 20 µM; actives 0.71% (n = 330,000); active = inhibition of at least 40% at 20 µM;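 also: plate controls were DMSO wells for no effect and DEVD-CHO caspase inhibitor wells for full effect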
#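 Material: cell-free apoptosome with Apaf-1, procaspase-3 and caspase-9; Buffer or medium: Hepes pH 7.5 with detergent and BSA; Reagent: cytochrome c trigger plus (Z-DEVD)2-Rh110 caspase-3 substrate; Times: compound with Apaf-1, dATP, procaspase-3 30 min, then 50 min reaction, room temperature; Technique: Rh110 fluorescence intensity.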
# PAFAH1B3 FP inh: inhibitors of human PAFAH1B3 | recombinant PAFAH1B3, FP-rhodamine probe, fluorescence polarization | inhibition, % at 3.39 µM | actives 0.28% (n = 340,000) | AID 492972;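 active = inhibition above the screen-wide average of all tested compounds plus 3 SD, cut at about 25% in these data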;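 also: 0% = enzyme with DMSO only and 100% = wells lacking PAFAH1B3 protein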
# PAFAH1B2 FP inh: PAFAH1B2 (human) inhibition. AID 492953. inhibition, % at 3.39 µM. actives 1.2% (n = 340,000). recombinant PAFAH1B2, FP-rhodamine activity probe, fluorescence polarization;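 active = inhibition above the mean of all tested compounds plus 3 SD, cut at about 24% in these data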;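 also: 0% = enzyme with DMSO and 100% = wells lacking PAFAH1B2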
# Target sequence (P68402 whole entry, looked up): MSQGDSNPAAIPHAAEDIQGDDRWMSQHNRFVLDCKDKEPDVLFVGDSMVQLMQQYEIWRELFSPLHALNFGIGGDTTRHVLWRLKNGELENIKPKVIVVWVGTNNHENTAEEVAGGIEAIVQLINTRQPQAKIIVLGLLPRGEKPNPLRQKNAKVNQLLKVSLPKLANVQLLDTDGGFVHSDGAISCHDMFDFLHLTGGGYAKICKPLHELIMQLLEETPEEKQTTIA
# The depositor's hits bear a star; / = not tested or not shown. Sampled rows, rich in hits. Any-hit rate of the full collection: about 3.1%.
SMILES,PAFAH2 FP inh,pPAFAH inh,Apaf-1 inh,PAFAH1B3 FP inh,PAFAH1B2 FP inh
CC1C/C(=C/c2ccco2)C(=O)/C(=C/c2ccco2)C1 (configuration not stated),/,47.7*,9.4,/,/
Cc1ccc(S(=O)(=O)N2[C@@H](c3ccc(C(C)(C)C)cc3)C(C(=O)O)=CC[C@H]2c2ccc(C(C)C)cc2)cc1,1.7,11.3,33.4,1.6,82.8*
O=C(Nc1ccc(F)c(F)c1)C1CCN(S(=O)(=O)c2cccs2)CC1,3.9,6.1,5.7,6.5,-2.5
COCCCNC(=O)CCc1ccc(S(=O)(=O)Nc2ccc(C)cc2)cc1,-0.8,14.1,-12.5,-0.2,4.7
O=C(O)c1cccc(Cn2c(Cl)c(/C=N/NC(=O)c3cc4ccccc4cc3O)sc2=O)c1,28.9,33.1*,4.9,17.0,20.3
CCOc1cc(CNCCSc2nnnn2C)cc(Br)c1OCc1ccccc1F,3.7,25.4*,18.8,4.3,3.5
O=C1NC(CCc2ccccc2)C(=O)N1CCOc1cccc(Br)c1 (configuration not stated),0.8,12.8,10.4,2.1,25.7*
CCCCCCn1nc(C(=O)N(CCOC)c2c(N)n(CCCC)c(=O)[nH]c2=O)c2ccccc2c1=O,-0.6,-7.3,10.5,0.3,0.4
O=C(COC(=O)c1cc(Cl)nc(Cl)c1)NCCc1ccc(F)cc1,4.9,2.3,-6.7,8.8,2.5
COc1ccc(NS(=O)(=O)c2cccc(C(=O)NNC(=O)c3cccn3C)c2)cc1,0.8,34.2*,-2.2,6.4,4.5
CC(=O)Nc1ccc(S(=O)(=O)Nc2ccc(Cc3ccncc3)cc2)cc1,0.4,29.4*,1.9,5.5,5.4
N/C(=N\OC(=O)CC1CCCCC1)c1ccc([N+](=O)[O-])cc1,-4.8,4.1,4.2,4.1,6.8
Oc1c(Cl)cc(Cl)cc1Sc1cc(Cl)cc(Cl)c1O,/,76.8*,18.5,/,/
O=C(CSc1ncn[nH]1)NCCc1ccc(Cl)cc1,10.8,1.8,-7.8,8.2,30.7*
COc1ccccc1CNC(=O)N1CCN(S(=O)(=O)c2ccc(Cl)cc2)CC1,-11.4,5.2,0.3,4.1,29.8*
CCC(CO)Oc1cc(NCc2ccccc2)c2ncn(C(C)C)c2c1 (configuration not stated),-4.9,6.6,32.7,10.5,3.7
Cc1ccc(NC(=O)COc2cccc(-n3cnnn3)c2)cc1S(=O)(=O)N1CCOCC1,-1.1,4.8,2.1,3.9,-7.2
CN(C(=O)c1ccc(NC(=O)Cc2cccc(NC(=O)C3CCCN(C(=O)C4CC4)C3)c2)cc1)C1CC1 (configuration not stated),12.3,/,/,1.2,-0.2
CC(=O)c1sc(NC(=O)C=C(C)C)nc1C,-0.7,1.5,-10.9,3.2,-3.8
N#CC1=C(N)Oc2ccc3ccc(O)cc3c2C1c1ccsc1 (configuration not stated),97.8*,/,/,113.5*,93.2*
O=C1CCC(=O)N1c1ccc(S(=O)(=O)Nc2ccc(Br)cc2)cc1,-10.0,32.5*,5.3,-3.5,6.3
CN1CCN(CCC=C2c3ccccc3Sc3ccc(S(=O)(=O)N(C)C)cc32)CC1,12.1,28.0*,37.1,2.8,0.5
COc1cc(/C=C(\C#N)c2nc3ccccc3s2)cc([N+](=O)[O-])c1O,54.7*,/,19.3,42.3*,28.8*
O=c1ccc2cc3c([nH]c4ccc(Br)cc43)oc-2c1O,52.0*,79.3*,85.3*,45.0*,41.6*
O=[N+]([O-])c1ccccc1S(=O)(=O)Nc1ccc(S(=O)(=O)Nc2nccs2)cc1,3.0,8.3,9.1,15.4,1.6
SMILES,PAFAH2 FP inh,pPAFAH inh,Apaf-1 inh,PAFAH1B3 FP inh,PAFAH1B2 FP inh
CCc1cc(C(=O)O)c(NC(=O)/C=C/c2ccc(OC)c(OC)c2)s1,9.0,18.9,3.1,5.5,24.8*
Cc1ccc(S(=O)(=O)c2nc(S(=O)(=O)c3ccccc3)sc2N2CCN(C)CC2)cc1,-0.3,31.2*,-3.2,5.1,0.2
OCC[C@@H]1C[C@H](O)[C@@H](O)[C@]2(OCc3ccccc32)O1,6.6,0.0,-15.6,10.6,0.8
Cn1cccc1CC(=O)N/N=C\c1c2ccccc2cc2ccccc12,16.8,27.1*,18.0,1.3,5.1
Oc1ccc(N=Nc2ccccc2)o1,5.2,5.7,0.6,5.3,5.3
COc1ccc(OC)c(NC(=O)COC(=O)CCC2CCCC2)c1,14.8,32.6*,14.1,5.4,8.3
O=C(COC(=O)COc1ccc2ccccc2c1)NC1CCCc2ccccc21 (configuration not stated),2.5,9.4,6.6,6.3,9.9
COc1ccc(C)cc1NC(=O)CCc1ccc(S(=O)(=O)N2CCOCC2)cc1,2.1,3.6,-8.4,6.5,-6.3
COC(=O)CCCC1=CC2=CC(=O)C(C)(OC(=O)c3ccc(Cl)nc3)C(=O)C2=CO1 (configuration not stated),/,36.0*,-2.3,/,/
O=c1cc(-c2ccc(Cl)c(Cl)c2)[nH][nH]1,-4.1,25.9*,26.2,-1.4,5.8
Cc1ccc([C@@H]2CC=C(C(=O)O)[C@H](c3ccc(C(C)(C)C)cc3)N2S(=O)(=O)c2ccc(C)cc2)cc1,-1.0,14.8,21.5,-2.9,86.9*
Cc1ccc(S(=O)(=O)N2CCCCC2)cc1C(=O)OCC(=O)N1c2ccccc2NC(=O)C1(C)C,8.0,6.6,8.4,6.1,34.1*
CC1CCCC(NC(=S)NC(=O)c2ccco2)C1C (configuration not stated),18.3,11.2,13.5,6.5,11.6
COc1ccc(C2CC(=O)Oc3cc(O)ccc32)cc1 (configuration not stated),-4.4,0.6,4.1,0.3,1.5
COC/C=C/C1=CC2=CC(=O)C(C)(OC(=O)c3cnc4ccccc4n3)C(=O)C2=CN1c1ccc(OC)cc1 (configuration not stated),14.0,18.6,12.4,7.2,3.8
CC(OC(=O)C1=COCCO1)C(=O)Nc1ncc(Cl)cc1Cl (configuration not stated),1.1,/,-7.3,-5.6,46.7*
CC(=O)COc1ccc2c3c(c(=O)oc2c1C)CCCCC3,-6.3,14.8,-10.2,-1.3,-0.8
Cc1nc(-c2ccc(F)cc2)c(CC(=O)N2CCN(S(=O)(=O)c3cccc(F)c3)CC2)s1,0.3,3.9,10.3,6.6,4.6
CSCCC(NC=O)C(=O)NC(C)C(=O)O (configuration not stated),0.4,/,/,5.6,1.8
O=C(CN1CCN(Cc2ccccc2)CC1)Nc1ccc(Br)cc1,-5.8,4.6,6.9,2.0,-0.6
Oc1cccc(NC(=S)Nc2ccc(SC(F)F)cc2)c1,-3.5,10.1,-8.9,3.7,4.8
Cc1ccc(C2C(C#N)=C(N)Oc3cc(N)ccc32)cc1 (configuration not stated),-1.4,26.7*,1.6,-1.8,5.4
N#CCSc1nc(Nc2ccc3c(c2)OCO3)c2ccccc2n1,5.5,26.0*,-5.9,9.1,7.6
O=S(=O)(c1cccs1)N1CN(Cc2ccc(Cl)cc2)c2nc3ccccc3nc21,3.5,1.0,20.4,7.8,8.7
Cn1c(N)c(C(=O)COC(=O)/C=C/c2ccc(Cl)c(Cl)c2)c(=O)n(C)c1=O,-0.7,0.7,17.4,-1.6,-3.9
